Values after ≈ are worked out from the molar mass of the structure shown. Active and inactive are the calls of the source. The rule behind the calls is not given here. Where a SMILES comes first, the peptide text is derived from it. Bridges are numbered along the chain shown (N, C = ends).
Experiments:
Candida albicans [1] = test: Induction of membrane damage in Candida albicans ATCC 18804 at 50% MFC by propidium iodide staining; format: functional, organism-based
Outline: (§1)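 C. albicans treated 15 min at 30°C with N-terminally carboxyfluorescein-labelled peptides at 50% MFC plus 4 µg/ml propidium iodide. Untreated cells served as control. Examined by confocal microscopy using 488- and 543-nm laser lines, 63× water objective and 1 airy unit optical sections.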

Candida albicans [2] = test: Fungicidal activity against Candida albicans ATCC 18804 assessed as […] killing rate at 2 times MFC in presence of 100 mM NaCl; format: functional
Outline: (§2)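 Mid-log cells at 10^6/ml in 10 mM phosphate buffer pH 7.4 containing added NaCl (25 or 100 mM), CaCl2 (0.5 or 5 mM) or MgCl2 (0.5 or 25 mM). Peptides at the stated multiple of MFC, 2 h at 30°C. Aliquots diluted and plated on YEPD agar for 24 h. Colonies counted and percent killing calculated. Three independent experiments in duplicate.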

Candida albicans [3] = test: Fungicidal activity against Candida albicans ATCC 18804 at MFC pretreated with 50 uM carbonyl cyanide m-chlorophenylhydrazone for 2 hrs at 30 deg C; format: functional, organism-based
Outline: (§3)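 Mid-log cells at 10^6/ml in phosphate buffer were preincubated 2 h at 30°C with shaking with 5 mM sodium azide or 50 µM CCCP. Peptides were then added at MFC for 2 h at 30°C. Cells plated on YEPD agar for 24 h and colonies counted as percent killing. Three independent experiments in duplicate.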

Candida albicans [4] = test: Fungicidal activity against Candida albicans ATCC 18804 at MFC in presence of 25 mM NaCl; format: functional, organism-based; outline: as §2
Candida albicans [5] = test: Antifungal activity against Candida albicans ATCC 18804 after 24 hrs; format: functional; settings: ATCC 18804, 24 h
Outline: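 Mid-log C. albicans (subcultured 2 h in YEPD after 20 h aerobic growth at 30°C), washed and resuspended at 10^6 cells/ml in 10 mM phosphate buffer pH 7.4. Exposed to peptides for 2 h at 30°C, then diluted, plated on YEPD agar and incubated 24 h at 30°C. MFC = concentration giving no viable colonies. Averages of three independent experiments in duplicate.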

[6] = Toxicity in human Erythrocyte assessed as hemolysis upto 75 uM; format: cell-based
Outline: (§4)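 Human erythrocytes from heparinized blood, washed three times in 5 mM HEPES pH 7.4 with 150 mM NaCl. 10^7 cells/ml incubated with a range of peptide concentrations for 30 min at 37°C with gentle mixing. Supernatant absorbance read at 540 nm. 0.1% Triton X-100 lysis taken as maximum.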

Candida albicans [7] = test: Drug uptake in Candida albicans ATCC 18804 assessed as cellular localization at MFC50 by confocal fluorescence microscopy; format: ADME, organism-based; settings: in vivo; outline: as §1
Candida albicans [8] = test: Fungicidal activity against Candida albicans ATCC 18804 at MFC in presence of 100 mM NaCl; format: functional, organism-based; outline: as §2
Candida albicans [9] = test: Fungicidal activity against Candida albicans ATCC 18804 at MFC in presence of 5 mM CaCl2; format: functional, organism-based; outline: as §2
Candida albicans [10] = test: Induction of membrane damage in Candida albicans ATCC 18804 by Sytox green dye influx assay; format: functional, organism-based
Outline: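 Mid-log cells (10^7 CFU/ml) washed and resuspended in phosphate buffer with 1 µM Sytox green at 30°C. Once basal fluorescence was constant, peptide was added and the fluorescence increase recorded at excitation 488 nm and emission 540 nm.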

Candida albicans [11] = test: Fungicidal activity against Candida albicans ATCC 18804 at MFC pretreated with 5 mM sodium azide for 2 hrs at 30 deg C; format: functional, organism-based; outline: as §3
Candida albicans [12] = test: Fungicidal activity against Candida albicans ATCC 18804 at MFC in presence of 0.5 mM MgCl2; format: functional, organism-based; outline: as §2
Candida albicans [13] = test: Fungicidal activity against Candida albicans ATCC 18804 at MFC in presence of 0.5 mM Ca2+; format: functional, organism-based; outline: as §2
[14] = Toxicity in human Erythrocyte assessed as hemolysis at 100 uM; format: cell-based; settings: erythrocytes, read-out: Activity; outline: as §4
[15] = Drug localization in membranes of Candida albicans ATCC 18804 at 50% MFC by confocal microscopy; format: ADME; outline: as §1
Candida albicans [16] = test: Fungicidal activity against Candida albicans ATCC 18804 at MFC in presence of 0.5 mM Mg2+; format: functional, organism-based; outline: as §2
Candida albicans [17] = test: Fungicidal activity against Candida albicans ATCC 18804 at MFC in presence of 25 mM MgCl2; format: functional, organism-based; outline: as §2

| Drug uptake (Candida albicans [7]) | Drug uptake [15] | SMILES | Activity (Candida albicans [1]) | inhibition (percent killing) (Candida albicans [2]) [%] | fungicidal activity (active/not active) (Candida albicans [3]) | inhibition (Candida albicans [4]) | MFC (Candida albicans [5]) [µM] | Activity [6] | inhibition (Candida albicans [8]) | inhibition (Candida albicans [9]) | Activity (Candida albicans [10]) | inhibition (Candida albicans [11]) | inhibition (Candida albicans [12]) | inhibition (Candida albicans [13]) | hemolysis at 100 µM [14] [%] | inhibition (Candida albicans [16]) | inhibition (Candida albicans [17]) |
| --- | --- | --- | --- | --- | --- | --- | --- | --- | --- | --- | --- | --- | --- | --- | --- | --- | --- |
| Active | Active | CC[C@H](C)[C@@H]1NC(=O)[C@H](CCCCN)NC(=O)[C@H]([C@@H](C)O)NC(=O)[C@H](Cc2ccccc2)NC(=O)[C@H]([C@@H](C)CC)NC(=O)[C@@H]2CCCN2C(=O)[C@@H](NC(=O)[C@H](C)N)CSSC[C@@H](C(=O)N[C@@H](CCCCN)C(=O)O)NC(=O)[C@H](CCCCN)NC(=O)[C@H](C)NC(=O)[C@H](CCCCN)NC(=O)CNC(=O)[C@H](CCCNC(=N)N)NC(=O)[C@H](Cc2ccc(O)cc2)NC(=O)[C@H]([C@@H](C)O)NC(=O)CNC(=O)[C@H](CCC(N)=O)NC1=O (H-ACPIFTKIQGTYRGKAKCK-OH; disulfide 2-18) | Active | 50 | Active | Active | 18 (≈ 38 µg/mL) | Non-toxic | inactive | inactive | Active | Active | Active | Active | 15 | Active |  |
| Active | Active | CC[C@H](C)[C@@H]1NC(=O)[C@H](CCC(N)=O)NC(=O)[C@H](CCC(=O)O)NC(=O)[C@H](CCC(=O)O)NC(=O)[C@H](CCCCN)NC(=O)[C@@H]2CCCN2C(=O)[C@H](CC(C)C)NC(=O)[C@@H](NC(=O)[C@@H](N)CO)CSSC[C@@H](C(=O)N[C@@H](CCCNC(=N)N)C(=O)N[C@@H](CCCNC(=N)N)C(=O)N[C@@H](CCCCN)C(=O)N[C@@H](CCCCN)C(=O)O)NC(=O)[C@H](CCCCN)NC(=O)[C@H](CCCNC(=N)N)NC(=O)CNC(=O)[C@H](CCCNC(=N)N)NC(=O)[C@H]([C@@H](C)O)NC(=O)[C@H](CO)NC(=O)[C@H](CCCCN)NC(=O)CNC1=O (H-SCLPKEEQIGKSTRGRKCRRKK-OH; disulfide 2-18) | Active | 50 | Active | Active | 16 (≈ 41.4 µg/mL) | Non-toxic | inactive |  | Active | Active |  | Active | 15 | Active | Active |
|  |  | CC[C@H](C)[C@@H]1NC(=O)[C@H](CCCCN)NC(=O)[C@H]([C@@H](C)O)NC(=O)[C@H](Cc2ccccc2)NC(=O)[C@H]([C@@H](C)CC)NC(=O)[C@@H]2CCCN2C(=O)[C@@H]2CSSC[C@@H](C(=O)N[C@@H](CCCCN)C(=O)O)NC(=O)[C@@H]3CSSC[C@H](NC(=O)[C@H](CC(N)=O)NC(=O)[C@H](Cc4ccc(O)cc4)NC(=O)[C@H](Cc4cnc[nH]4)NC(=O)[C@@H](N)CC(=O)O)C(=O)N[C@@H](C(C)C)C(=O)N[C@@H](CO)C(=O)N[C@@H](CO)C(=O)NCC(=O)NCC(=O)N[C@@H](CCC(N)=O)C(=O)N[C@@H](CSSC[C@H](NC(=O)[C@H]([C@@H](C)O)NC(=O)CNC(=O)[C@H](CCC(N)=O)NC1=O)C(=O)N[C@@H](Cc1ccc(O)cc1)C(=O)N[C@@H](CCCNC(=N)N)C(=O)NCC(=O)N[C@@H](CCCCN)C(=O)N[C@@H](C)C(=O)N[C@@H](CCCCN)C(=O)N3)C(=O)N[C@@H](CC(C)C)C(=O)N[C@@H](Cc1ccc(O)cc1)C(=O)N[C@@H](CO)C(=O)N[C@@H](C)C(=O)N2 (H-DHYNCVSSGGQCLYSACPIFTKIQGTCYRGKAKCCK-OH; disulfide 5-34, 12-27, 17-35) |  | 50 | inactive | inactive | 7 (≈ 27.5 µg/mL) |  | inactive | inactive |  | inactive | Active |  |  |  |  |
| Active | Active | CC[C@H](C)[C@@H]1NC(=O)[C@H](CCC(N)=O)NC(=O)[C@H](CCCCN)NC(=O)[C@H](Cc2ccc(O)cc2)NC(=O)[C@H](CCCNC(=N)N)NC(=O)[C@H](CCCNC(=N)N)NC(=O)[C@@H]2CCCN2C(=O)[C@@H](NC(=O)[C@@H](N)Cc2ccccc2)CSSC[C@@H](C(=O)N[C@@H](CCCCN)C(=O)O)NC(=O)[C@H](CCCCN)NC(=O)[C@H]([C@@H](C)O)NC(=O)CNC(=O)[C@@H]2CCCN2C(=O)[C@H](CC(C)C)NC(=O)CNC(=O)[C@H]([C@@H](C)O)NC(=O)CNC1=O (H-FCPRRYKQIGTGLPGTKCK-OH; disulfide 2-18) | Active | 50 | Active | Active | 18 (≈ 38.7 µg/mL) | Non-toxic | inactive | inactive | Active | Active | Active | Active | 15 | Active |  |

Source: ChEMBL document CHEMBL1671640, “Antifungal activities of human beta-defensins HBD-1 to HBD-3 and their C-terminal analogs Phd1 to Phd3” (Antimicrob Agents Chemother, 2009)
